Usually pKi stands for the negative decadic logarithm of the Ki, by convention in mol/L. Read a high pKi as a low Ki. The Ki is a dissociation constant, usually derived from enzyme kinetics or from competition with a known ligand. In general, ED50 refers to the dose at which the effect has come halfway, by size or by number of responders. By half-life is commonly meant the time needed for the level to fall by half in the phase considered. Read a high half-life as slow loss. Broadly, the CL/F is the apparent clearance, not corrected for the fraction that reaches the circulation.

We go through one compound from ChEMBL document CHEMBL4725387, “Synthesis and pharmacological evaluation of piperidine (piperazine)-amide substituted derivatives as multi-target antipsychotics” (Bioorg Med Chem Lett, 2020).

In data set [1] the target is T1, 5-hydroxytryptamine receptor 2C (Homo sapiens, UniProt P28335).
T1 sequence (P28335 whole entry): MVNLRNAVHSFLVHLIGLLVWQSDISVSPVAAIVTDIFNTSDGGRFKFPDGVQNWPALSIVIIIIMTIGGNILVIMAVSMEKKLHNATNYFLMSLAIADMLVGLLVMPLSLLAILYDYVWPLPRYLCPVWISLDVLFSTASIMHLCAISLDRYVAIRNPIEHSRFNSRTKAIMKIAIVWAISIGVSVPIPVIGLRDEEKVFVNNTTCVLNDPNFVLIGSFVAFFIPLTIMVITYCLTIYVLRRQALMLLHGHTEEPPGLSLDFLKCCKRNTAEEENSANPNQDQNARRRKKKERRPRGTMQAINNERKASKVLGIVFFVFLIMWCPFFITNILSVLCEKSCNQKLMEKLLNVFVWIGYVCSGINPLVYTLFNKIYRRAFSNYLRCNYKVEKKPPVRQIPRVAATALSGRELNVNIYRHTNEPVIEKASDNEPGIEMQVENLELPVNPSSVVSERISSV
Put plainly: Binding affinity to 5HT2C receptor (unknown origin). Put shortly: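 Radioligand displacement binding. Ki is the mean ± SEM of three experiments.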

Data set [2] deals with T2, Adrenergic receptor alpha-1 (Homo sapiens, UniProt P35348+P25100+P35368).
T2 sequence (P35348 whole entry): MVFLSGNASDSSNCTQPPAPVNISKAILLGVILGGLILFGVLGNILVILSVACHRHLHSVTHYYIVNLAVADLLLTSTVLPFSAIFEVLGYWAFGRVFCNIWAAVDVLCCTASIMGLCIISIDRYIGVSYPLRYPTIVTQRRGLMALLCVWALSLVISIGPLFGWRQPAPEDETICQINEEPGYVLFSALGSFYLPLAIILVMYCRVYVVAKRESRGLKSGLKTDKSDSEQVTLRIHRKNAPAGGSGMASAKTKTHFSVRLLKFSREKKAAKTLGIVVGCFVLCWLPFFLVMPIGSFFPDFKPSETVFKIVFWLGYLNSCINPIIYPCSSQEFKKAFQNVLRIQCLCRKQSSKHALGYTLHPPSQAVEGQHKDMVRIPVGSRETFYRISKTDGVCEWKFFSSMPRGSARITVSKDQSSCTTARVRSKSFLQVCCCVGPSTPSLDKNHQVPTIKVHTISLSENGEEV
T2 sequence (P25100 whole entry): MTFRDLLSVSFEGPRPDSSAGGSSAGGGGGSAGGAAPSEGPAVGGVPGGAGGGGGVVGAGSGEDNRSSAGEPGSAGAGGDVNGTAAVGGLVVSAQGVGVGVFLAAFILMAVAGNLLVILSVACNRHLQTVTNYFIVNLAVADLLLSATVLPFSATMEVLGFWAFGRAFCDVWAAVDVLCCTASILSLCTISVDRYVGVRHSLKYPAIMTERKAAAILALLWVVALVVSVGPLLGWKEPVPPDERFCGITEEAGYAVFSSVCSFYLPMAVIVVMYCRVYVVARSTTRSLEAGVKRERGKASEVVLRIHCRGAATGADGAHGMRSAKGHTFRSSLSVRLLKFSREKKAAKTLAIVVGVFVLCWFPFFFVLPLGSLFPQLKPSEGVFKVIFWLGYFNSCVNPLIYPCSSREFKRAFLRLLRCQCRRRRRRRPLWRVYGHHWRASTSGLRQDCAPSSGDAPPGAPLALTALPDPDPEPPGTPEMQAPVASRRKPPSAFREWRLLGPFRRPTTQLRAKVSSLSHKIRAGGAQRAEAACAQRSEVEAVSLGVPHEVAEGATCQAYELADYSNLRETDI
T2 sequence (P35368 whole entry): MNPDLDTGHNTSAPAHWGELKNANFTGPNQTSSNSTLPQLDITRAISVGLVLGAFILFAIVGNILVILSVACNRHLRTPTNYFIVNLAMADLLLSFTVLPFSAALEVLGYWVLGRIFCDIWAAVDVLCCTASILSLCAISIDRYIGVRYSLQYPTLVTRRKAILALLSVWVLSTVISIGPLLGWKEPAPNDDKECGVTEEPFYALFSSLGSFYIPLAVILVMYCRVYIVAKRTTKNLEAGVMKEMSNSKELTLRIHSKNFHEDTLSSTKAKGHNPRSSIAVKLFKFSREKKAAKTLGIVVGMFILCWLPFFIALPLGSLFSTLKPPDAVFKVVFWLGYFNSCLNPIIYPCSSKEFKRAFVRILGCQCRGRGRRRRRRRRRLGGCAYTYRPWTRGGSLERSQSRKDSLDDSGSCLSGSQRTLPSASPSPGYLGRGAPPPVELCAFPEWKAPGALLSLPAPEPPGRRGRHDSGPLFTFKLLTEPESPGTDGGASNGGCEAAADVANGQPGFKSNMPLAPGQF
As to the kind of experiment: Binding affinity to alpha1 adrenergic receptor (unknown origin). It counts as protein assay.

The test system of a further data set is Mus musculus. As to the kind of experiment: Antipsychotic activity in po dosed mouse assessed as suppression of apomorphine-induced climbing behaviour. It counts as functional. The method in brief:
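Mice climbing induced by apomorphine 1.0 mg/kg sc. Test article given po at 0.01, 0.03, 0.1, 0.3 and 1.0 mg/kg in 30% PEG 400. ED50 reported with 95% confidence limits.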

Data set [3] in a line: Therapeutic index, ratio of ED50 for induction of catalepsy in po dosed mouse to ED50 for antipsychotic activity in po dosed mouse assessed as suppression of apomorphine-induced climbing. As to conditions: in vivo, read-out: Ratio ED50. It counts as toxicity, organism-based. The method in brief:
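Therapeutic index is the catalepsy ED50 divided by the efficacy ED50 from the apomorphine climbing or MK-801 hyperactivity model. All were oral dosing in mice, vehicle 30% PEG 400.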

The test system of a further data set is Rattus norvegicus. As to the kind of experiment: Memory enhancement effect in rat assessed as increase in total exploratory time for novel objects at 0.01 mg/kg, po administered 1 hr prior to acquisition trial and measured after 24 hrs by novel object recognition test. It counts as functional, organism-based. As to conditions: time 25.0 hrs. Put shortly:
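Rat novel object recognition, n = 10. Oral dosing in 30% PEG 400 1 h before the acquisition trial with two identical objects. At 24 h one object was replaced by a novel one and exploration times were scored. Mean ± SEM, post-hoc Student's t-test versus vehicle.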

The nature of data set [4]: Half life in rat at 10 mg/kg, po. It counts as ADME, organism-based. The note with it: in vivo. The method in brief:
(§1)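 Male rats, n = 6 per group, given a single oral dose of 10 mg/kg. PK parameters taken from serum concentration–time profiles: Cmax, Tmax, t1/2, AUC0-t, AUC0-∞, CL/F, F%.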

Data set [5] can be described thus: Apparent oral clearance in rat at 10 mg/kg, po. It counts as ADME, organism-based. As to conditions: in vivo. Put shortly: as §1

SMILES strings stand for the structures. pKi: −log10 of the molar value. Active and inactive are the calls of the source.

The compound `CC(=O)Nc1ccc(OCCCN2CCC(c3noc4cc(F)ccc34)CC2)cc1` had a pKi in data set [1] of 5.70. In data set [2], this compound displayed a Ki of 3296 nM. In addition, the ED50 in the data set on Mus musculus was found to be 0.28 mg/kg. The selectivity ratio in data set [3] is 90. For the same compound, the outcome in the data set with Rattus norvegicus was inactive. In data set [4], this compound had a half-life of 3.34 h. In data set [5], the CL/F is 0.173 mL/min.
